Measurements reported in ChEMBL document CHEMBL5376013, “Design, synthesis and biological evaluation of novel morpholinopyrimidine-5-carbonitrile derivatives as dual PI3K/mTOR inhibitors” (RSC Med Chem, 2024).

Key:
Assay type in all cases: functional
Conditions in all cases: read-out: GI
HL-60 = test: Antitumor activity against human HL-60 cells assessed as growth inhibition at 10 uM relative to control
In short: (§1)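 After drug addition, plates were incubated 48 h at 37 °C under 5% CO2. Adherent cells were fixed with cold TCA (10% final, 60 min, 4 °C) and suspension cells with 16% final TCA. Staining used 0.4% SRB in 1% acetic acid, solubilized in 10 mM trizma, read at A515. Percent growth was calculated from time-zero, control and treated absorbances.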

MOLT-4 = test: Antitumor activity against human MOLT-4 cells assessed as growth inhibition at 10 uM relative to control; in short: as §1
EKVX = test: Antitumor activity against human EKVX cells assessed as growth inhibition at 10 uM relative to control; in short: as §1
HOP-62 = test: Antitumor activity against human HOP-62 cells assessed as growth inhibition at 10 uM relative to control; in short: as §1
HOP-92 = test: Antitumor activity against human HOP-92 cells assessed as growth inhibition at 10 uM relative to control; in short: as §1
NCI-H226 = test: Antitumor activity against human NCI-H226 cells assessed as growth inhibition at 10 uM relative to control; in short: as §1
NCI-H322M = test: Antitumor activity against human NCI-H322M cells assessed as growth inhibition at 10 uM relative to control; in short: as §1
NCI-H460 = test: Antitumor activity against human NCI-H460 cells assessed as growth inhibition at 10 uM relative to control; in short: as §1
NCI-H522 = test: Antitumor activity against human NCI-H522 cells assessed as growth inhibition at 10 uM relative to control; in short: as §1
COLO 205 = test: Antitumor activity against human COLO 205 cells assessed as growth inhibition at 10 uM relative to control; in short: as §1
HCT-116 = test: Antitumor activity against human HCT-116 cells assessed as growth inhibition at 10 uM relative to control; in short: as §1
HCT-15 = test: Antitumor activity against human HCT-15 cells assessed as growth inhibition at 10 uM relative to control; in short: as §1
HT-29 = test: Antitumor activity against human HT-29 cells assessed as growth inhibition at 10 uM relative to control; in short: as §1
KM12 = test: Antitumor activity against human KM12 cells assessed as growth inhibition at 10 uM relative to control; in short: as §1
SW-620 = test: Antitumor activity against human SW-620 cells assessed as growth inhibition at 10 uM relative to control
In short: (§2)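 Drug exposure 48 h at 37 °C, 5% CO2. Adherent cells fixed with cold TCA (10% final), suspension cells with TCA (16% final). Stained with 0.4% SRB in 1% acetic acid, dissolved in 10 mM Tris, A515. Growth relative to time-zero and untreated control.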

SF-268 = test: Antitumor activity against human SF-268 cells assessed as growth inhibition at 10 uM relative to control; in short: as §1
SF-295 = test: Antitumor activity against human SF-295 cells assessed as growth inhibition at 10 uM relative to control; in short: as §1
SF-539 = test: Antitumor activity against human SF-539 cells assessed as growth inhibition at 10 uM relative to control; in short: as §1
SNB-75 = test: Antitumor activity against human SNB-75 cells assessed as growth inhibition at 10 uM relative to control; in short: as §2
U-251 = test: Antitumor activity against human U-251 cells assessed as growth inhibition at 10 uM relative to control; in short: as §2
LOX IMVI = test: Antitumor activity against human LOX IMVI cells assessed as growth inhibition at 10 uM relative to control; in short: as §1
M14 = test: Antitumor activity against human M14 cells assessed as growth inhibition at 10 uM relative to control; in short: as §1
MDA-MB-435 = test: Antitumor activity against human MDA-MB-435 cells assessed as growth inhibition at 10 uM relative to control; in short: as §1
SK-MEL-2 = test: Antitumor activity against human SK-MEL-2 cells assessed as growth inhibition at 10 uM relative to control; in short: as §1
SK-MEL-28 = test: Antitumor activity against human SK-MEL-28 cells assessed as growth inhibition at 10 uM relative to control; in short: as §2
SK-MEL-5 = test: Antitumor activity against human SK-MEL-5 cells assessed as growth inhibition at 10 uM relative to control; in short: as §2
UACC-257 = test: Antitumor activity against human UACC-257 cells assessed as growth inhibition at 10 uM relative to control; in short: as §2
UACC-62 = test: Antitumor activity against human UACC-62 cells assessed as growth inhibition at 10 uM relative to control; in short: as §2
IGROV-1 = test: Antitumor activity against human IGROV-1 cells assessed as growth inhibition at 10 uM relative to control; in short: as §1
OVCAR-3 = test: Antitumor activity against human OVCAR-3 cells assessed as growth inhibition at 10 uM relative to control; in short: as §1
OVCAR-4 = test: Antitumor activity against human OVCAR-4 cells assessed as growth inhibition at 10 uM relative to control; in short: as §1
OVCAR-8 = test: Antitumor activity against human OVCAR-8 cells assessed as growth inhibition at 10 uM relative to control; in short: as §1
SK-OV-3 = test: Antitumor activity against human SK-OV-3 cells assessed as growth inhibition at 10 uM relative to control; in short: as §2
786-0 = test: Antitumor activity against human 786-0 cells assessed as growth inhibition at 10 uM relative to control; in short: as §1
A498 = test: Antitumor activity against human A498 cells assessed as growth inhibition at 10 uM relative to control; in short: as §1
ACHN = test: Antitumor activity against human ACHN cells assessed as growth inhibition at 10 uM relative to control; in short: as §1
CAKI-1 = test: Antitumor activity against human CAKI-1 cells assessed as growth inhibition at 10 uM relative to control; in short: as §1
RXF 393 = test: Antitumor activity against human RXF 393 cells assessed as growth inhibition at 10 uM relative to control; in short: as §1
SN12C = test: Antitumor activity against human SN12C cells assessed as growth inhibition at 10 uM relative to control; in short: as §2
UO-31 = test: Antitumor activity against human UO-31 cells assessed as growth inhibition at 10 uM relative to control; in short: as §2
PC-3 = test: Antitumor activity against human PC-3 cells assessed as growth inhibition at 10 uM relative to control; in short: as §1
DU-145 = test: Antitumor activity against human DU-145 cells assessed as growth inhibition at 10 uM relative to control; in short: as §1
MDA-MB-231 = test: Antitumor activity against human MDA-MB-231 cells assessed as growth inhibition at 10 uM relative to control; in short: as §1
BT-549 = test: Antitumor activity against human BT-549 cells assessed as growth inhibition at 10 uM relative to control; in short: as §1
T47D = test: Antitumor activity against human T47D cells assessed as growth inhibition at 10 uM relative to control; in short: as §2
MDA-MB-468 = test: Antitumor activity against human MDA-MB-468 cells assessed as growth inhibition at 10 uM relative to control; in short: as §1

Cc1cc(C)n(-c2nc(-c3ccc(Cl)cc3)c(C#N)c(N3CCOCC3)n2)n1
inhibition of growth at 10 µM (HL-60): < 1% | inhibition of growth at 10 µM (MOLT-4): 13.3% | inhibition of growth at 10 µM (EKVX): 34.9% | inhibition of growth at 10 µM (HOP-62): 19.9% | inhibition of growth at 10 µM (HOP-92): 24.7% | inhibition of growth at 10 µM (NCI-H226): 14% | inhibition of growth at 10 µM (NCI-H322M): < 1% | inhibition of growth at 10 µM (NCI-H460): < 1% | inhibition of growth at 10 µM (NCI-H522): 14.3% | inhibition of growth at 10 µM (COLO 205): 18.9% | inhibition of growth at 10 µM (HCT-116): 17% | inhibition of growth at 10 µM (HCT-15): < 1% | inhibition of growth at 10 µM (HT-29): < 1% | inhibition of growth at 10 µM (KM12): < 1% | inhibition of growth at 10 µM (SW-620): < 1% | inhibition of growth at 10 µM (SF-268): 14.4% | inhibition of growth at 10 µM (SF-295): < 1% | inhibition of growth at 10 µM (SF-539): 16% | inhibition of growth at 10 µM (SNB-75): 40.1% | inhibition of growth at 10 µM (U-251): < 1% | inhibition of growth at 10 µM (LOX IMVI): 20.1% | inhibition of growth at 10 µM (M14): < 1% | inhibition of growth at 10 µM (MDA-MB-435): < 1% | inhibition of growth at 10 µM (SK-MEL-2): < 1% | inhibition of growth at 10 µM (SK-MEL-28): < 1% | inhibition of growth at 10 µM (SK-MEL-5): 14.5% | inhibition of growth at 10 µM (UACC-257): < 1% | inhibition of growth at 10 µM (UACC-62): < 1% | inhibition of growth at 10 µM (IGROV-1): 23.4% | inhibition of growth at 10 µM (OVCAR-3): 12.1% | inhibition of growth at 10 µM (OVCAR-4): < 1% | inhibition of growth at 10 µM (OVCAR-8): < 1% | inhibition of growth at 10 µM (SK-OV-3): 15.2% | inhibition of growth at 10 µM (786-0): 15.2% | inhibition of growth at 10 µM (A498): 46.3% | inhibition of growth at 10 µM (ACHN): 11.8% | inhibition of growth at 10 µM (CAKI-1): 28.1% | inhibition of growth at 10 µM (RXF 393): 30.5% | inhibition of growth at 10 µM (SN12C): 12.8% | inhibition of growth at 10 µM (UO-31): 45.2% | inhibition of growth at 10 µM (PC-3): < 1% | inhibition of growth at 10 µM (DU-145): < 1% | inhibition of growth at 10 µM (MDA-MB-231): 28.8% | inhibition of growth at 10 µM (BT-549): 30.5% | inhibition of growth at 10 µM (T47D): 22.1% | inhibition of growth at 10 µM (MDA-MB-468): < 1%
